Publication PMC5644278 (Alzheimer's & Dementia : Translational Research & Clinical …, 2016)

Experiments:
healthy male subjects [1] = experiment: Treatment emergent adverse events, single dose study; assay type: in vivo, human; conditions: donepezil 10 mg oral
healthy male subjects [2] = experiment: Adaptive tracking; assay type: in vivo, human; conditions: donepezil 10 mg oral; healthy elderly males
How it was run: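 Healthy males got one intranasal spray dose in a double-dummy design with oral capsules: 11 mg for young subjects, 22 or 33 mg for elderly subjects, 6 per dose, with age-matched nasal placebo. NeuroCart tests were run twice before dosing, then at 1, 2, 3, 4, 5, 6, 8 and 10 h after, in a quiet room, one subject per session. Analysis was mixed-model ANOVA: treatment, time and treatment×time fixed, subject random, baseline as covariate.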

## COc1cc2c(cc1OC)C(=O)C(CC1CCN(Cc3ccccc3)CC1)C2 (stereo not shown) [donepezil, reference compound]
Healthy male subjects [1]; healthy elderly males
  Nausea, incidence: 16.7%
Healthy male subjects [1]; healthy elderly subjects
  Diarrhea, incidence: 33.3%
  Vomiting, incidence: 16.7%
Healthy male subjects [2]
  adaptive tracking compared with placebo (in words): improvement
